14 molecules from ChEMBL document CHEMBL1146535, “New manzamine alkaloids with activity against infectious and tropical parasitic diseases from an Indonesian sponge” (J Nat Prod, 2003) can be followed below.

The term MIC denotes the lowest concentration found to suppress growth. As usually defined, the EC50 is the midpoint of the concentration-response curve. By IC50 is commonly meant the concentration at which inhibition is half-maximal. A word on the IC90: it is the concentration at which the effect reaches the 90% level.

Each structure is given as a SMILES string. Converted amounts (≈) assume the structure as drawn. The source made the active and inactive calls. The calls are words filed in the database; no cut-off is given here.

One data set concerns Vero. Description: Cytotoxicity against african green monkey Vero cells. It is filed as cell-based. The note with it: chlorocebus sabaeus.
For data set [1], the system named is Plasmodium falciparum. Description: Antimalarial activity against chloroquine-resistant Plasmodium falciparum W2. Format: functional, organism-based.
For data set [2], the system named is Plasmodium falciparum. As to the kind of experiment: Antimalarial activity against Plasmodium falciparum D6. It is filed as functional, organism-based.
In another data set the test system is Leishmania donovani. Description: Antileishmanial activity against Leishmania donovani promastigotes expressing luciferase. It is filed as functional, organism-based. The essentials:
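Transgenic L. donovani promastigote line stably expressing luciferase used as the test organism. Pentamidine and amphotericin B run alongside as reference antileishmanials.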

The test system of data set [3] is Mycobacterium tuberculosis. Description: Antimycobacterial activity against Mycobacterium tuberculosis H37Rv. It is filed as functional.
The subject of data set [4] is Human immunodeficiency virus 1. As to the kind of experiment: Antiviral activity against HIV1 in human PBM cells. It is filed as functional, organism-based. The following applies: Human immunodeficiency virus 1, PBMC.
The test system of another data set is HT-29. As to the kind of experiment: Cytotoxicity against human HT-29 cells. It is filed as functional, cell-based.
The nature of data set [5]: Cytotoxicity against human […] cells. Format: functional, cell-based.
The nature of data set [6]: Cytotoxicity against mouse MS1 cells. Format: cell-based. The note with it: MS-1.
Data set [7] in a line: Cytotoxicity against human H116 cells. It is filed as functional, cell-based.

Turning to `O=C1[C@@H]2CCCCCCN2[C@@H]2[C@]13CN1CCCC/C=C\CC[C@]2(O)C=C(c2nccc4c2[nH]c2ccc(O)cc24)[C@@H]3CC1`, the Activity result with Vero is recorded as “Non-toxic”. Further, the result with Plasmodium falciparum [1], in the data set with Plasmodium falciparum [2] and in the data set with Leishmania donovani was inactive.

As for `O=C1NCCc2c1[nH]c1ccccc21`, the Activity result in the data set with Vero was “Non-toxic”. For the same molecule, the outcome in the data set with Plasmodium falciparum [1], in the data set on Plasmodium falciparum [2] and in the data set with Leishmania donovani was inactive.

Take `O=C1CCCN2[C@@H]3[C@@]45CN6CCCC/C=C\CC[C@]3(C=C(c3nccc7c3[nH]c3ccccc37)[C@@H]4CC6)O[C@@]2(CC1)C5`: in the data set with Vero, the Activity result is “Non-toxic”. Also, the outcome in the data set with Plasmodium falciparum [1], in the data set with Plasmodium falciparum [2] and with Leishmania donovani was inactive. Also, in [3], the MIC was 128 µg/mL (≈ 227 µM).

Regarding `Oc1cccc2c1[nH]c1c(C3=C[C@@]4(O)CC/C=C\CCCCN5CC[C@@H]3[C@]3(CC6/C=C\CCCCN6[C@H]34)C5)nccc12` (stereo not given in full), the Activity in the data set on Vero was 1100 ng/mL. Further, the lowest concentration to inhibit growth in data set [3] (MIC) was 0.91 µg/mL (≈ 1.61 µM). This molecule showed an EC50 in [4] of 4200 nM.

In the case of `O[C@]12C=C(c3nccc4c3[nH]c3ccccc34)C3CCN(CCCC/C=C\CC1)C[C@@]31C[C@]34CC[C@H](CCCN3[C@H]12)O4` (stereo not given in full) [6-Deoxymanzamine X], the IC50 amounted to 0.5 µg/mL (≈ 0.885 µM) with HT-29; 1.4 µg/mL (≈ 2.48 µM) in the data set on Plasmodium falciparum [1]; 1 µg/mL (≈ 1.77 µM) in data set [5]; 1.3 µg/mL (≈ 2.3 µM) in the data set with Plasmodium falciparum [2]; 3.2 µg/mL (≈ 5.67 µM) with Leishmania donovani; 1 µg/mL (≈ 1.77 µM) in data set [6]. Further, 0.5 µg/mL (≈ 0.885 µM) corresponded to half-maximal inhibition in [7] (IC50). This molecule displayed an Activity in the data set with Vero of 4760 ng/mL. In data set [3], the MIC was determined as 1.77 µg/mL (≈ 3.13 µM). The molecule also returned an IC90 in the data set on Leishmania donovani of 7.5 µg/mL (≈ 13.3 µM). The EC50 in data set [4] amounted to 1600 nM.

As for `C1=C(c2nccc3c2[nH]c2ccccc23)[C@@H]2CCN3CCCC/C=C\CC[C@]14O[C@@]15/C=C\CCCCN1[C@@H]4[C@]2(C3)C5` [12,34-OXAMANZAMINE A], the Activity entry with Vero is “Non-toxic”. The result in the data set with Plasmodium falciparum [1] was inactive.

Regarding `O[C@@H]1CCCN2[C@@H](CC1)C[C@]13CN4CCCC/C=C\CC[C@](O)(C=C(c5nccc6c5[nH]c5ccccc56)[C@@H]1CC4)[C@H]23` [32,33-DIHYDRO-31-HYDROXYMANZAMINE A], the Activity entry with Vero is listed as “Non-toxic”. Moreover, the outcome in the data set with Plasmodium falciparum [1], in the data set on Plasmodium falciparum [2] and in the data set on Leishmania donovani was inactive.

For `O=C(c1c[nH]cn1)c1nccc2c1[nH]c1ccccc12` [DES-N-METHYLXESTOMANZAMINE A], the Activity entry with Vero was “Non-toxic”. In the data set on Plasmodium falciparum [1], the result was inactive. Moreover, the result in the data set on Plasmodium falciparum [2] was inactive. Further, in the data set with Leishmania donovani, the IC50 worked out at 35 µg/mL (≈ 133 µM) and the IC90 was greater than 50 µg/mL.

Turning to `OC1=C[C@@]2(O)CC/C=C\CCCCN3CC[C@@H]1[C@]1(C[C@@H]4/C=C\CCCCN4[C@H]12)C3` [IRCINOL A], in the data set on Leishmania donovani, the half-maximal inhibitory concentration (IC50) is 0.9 µg/mL (≈ 2.26 µM) and it took 1.7 µg/mL (≈ 4.27 µM) to reach the 90% level (IC90).

`O[C@]12C=C(c3nccc4c3[nH]c3ccccc34)[C@@H]3CCN(CCCC/C=C\CC1)C[C@@]31C[C@@H]3/C=C\CCCCN3[C@H]12` [MANZAMINE A]: the Activity with Vero came out at 1200 ng/mL. Further, the MIC in data set [3] turned out to be 1.53 µg/mL (≈ 2.79 µM). This molecule also showed a half-maximal effective concentration (EC50) in data set [4] of 590 nM.

As for `O=C1CCCN2[C@@H](CC1)C[C@]13CN4CCCC/C=C\CC[C@](O)(C=C(c5nccc6c5[nH]c5ccccc56)C1CC4)[C@H]23` (stereo not given in full) [MANZAMINE E], the Activity entry in the data set on Vero is given as “Non-toxic”. 3.76 µg/mL (≈ 6.66 µM) was the least that counted as inhibitory in data set [3] (MIC).

For the molecule `O=C1CCCN2[C@@H](CC1)C[C@]13CN4CCCC/C=C\CC[C@](O)(C=C(c5nccc6c5[nH]c5c(O)cccc56)C1CC4)[C@H]23` (stereo not given in full) [MANZAMINE F], the Activity entry in the data set on Vero is reported as “Non-toxic”. The molecule also returned an MIC in data set [3] of 2.56 µg/mL (≈ 4.41 µM).

Turning to `Oc1ccc2[nH]c3c(C4=C[C@@]5(O)CC/C=C\CCCCN6CC[C@@H]4[C@@]4(C6)C[C@@]67CC[C@@H](CCCN6[C@H]45)O7)nccc3c2c1` [MANZAMINE X], the IC50 with HT-29 was found to be 0.5 µg/mL (≈ 0.861 µM); with Plasmodium falciparum [1] it was 2 µg/mL (≈ 3.44 µM); in data set [5], 5.1 µg/mL (≈ 8.78 µM); in the data set on Plasmodium falciparum [2], 0.95 µg/mL (≈ 1.64 µM); in the data set on Leishmania donovani, 5.7 µg/mL (≈ 9.81 µM); in data set [6] it was 5.1 µg/mL (≈ 8.78 µM). The molecule also displayed a half-maximal inhibitory concentration (IC50) in [7] of 5.1 µg/mL (≈ 8.78 µM). For the same molecule, the Activity entry with Vero is given as “Non-toxic”. In the data set with Leishmania donovani, this molecule registered a concentration for an effect of 90% (IC90) of 11 µg/mL (≈ 18.9 µM).

Take `c1ccc2c(c1)[nH]c1cnccc12` [NORHARMANE]: the Activity entry in the data set on Vero was “Non-toxic”. For the same molecule, the result in the data set with Plasmodium falciparum [1], in the data set with Plasmodium falciparum [2] and with Leishmania donovani was inactive.
